Data published in ChEMBL document CHEMBL2086245, “Micelles catalyzed chemo- and regio-selective one pot and one step synthesis of 2,3,5,6-tetrakis(alkyl and arylsulfanyl)-1,4-benzoquinones and 2,5-diaminosubstituted-1,4-benzoquinones "In-Water" and their biological evaluation as antibacterial and antifungal agents” (Eur J Med Chem, 2012).
In brackets after ≈: the same amount, converted by molar mass.

What was measured:
[1] = test system: Cryptococcus neoformans; assay: Antifungal activity against Cryptococcus neoformans after 72 hrs by broth microdilution method; format: functional
Outline: (§1)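 NCCLS broth microdilution in MOPS-buffered RPMI 1640, 96-well plates. Inoculum 1-5 × 10^3 cells/mL, moist chamber, 35 °C. Absorbance at 492 nm read at 48 h (C. albicans, C. parapsilosis), 72 h (C. neoformans, S. schenckii, A. fumigatus) or 96 h (T. mentagrophytes). MIC defined as 90% growth inhibition versus growth control.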

[2] = test system: Sporothrix schenckii; assay: Antifungal activity against Sporothrix schenckii after 72 hrs by broth microdilution method; format: functional; outline: as §1
[3] = test system: Trichophyton mentagrophytes; assay: Antifungal activity against Trichophyton mentagrophytes after 96 hrs by broth microdilution method; format: functional; outline: as §1
[4] = test system: Aspergillus fumigatus; assay: Antifungal activity against Aspergillus fumigatus after 72 hrs by broth microdilution method; format: functional; outline: as §1
[5] = test system: Candida parapsilosis; assay: Antifungal activity against Candida parapsilosis ATCC 22019 after 48 hrs by broth microdilution method; format: functional; settings: Lodderomyces parapsilosis, ATCC 22019, 48 h; outline: as §1
[6] = test system: Escherichia coli; assay: Antibacterial activity against Escherichia coli ATCC 9637 after 24 hrs by broth microdilution method; format: functional
Outline: (§2)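 NCCLS broth microdilution in Mueller-Hinton broth, 96-well plates. Initial inoculum 1-5 × 10^3 cells/mL. Incubated in a moist chamber at 35 °C for 24 h, then absorbance read at 492 nm. MIC taken as the concentration giving 90% growth inhibition relative to the growth control.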

[7] = test system: Pseudomonas aeruginosa; assay: Antibacterial activity against Pseudomonas aeruginosa ATCC BAA-427 after 24 hrs by broth microdilution method; format: functional; outline: as §2
[8] = test system: Staphylococcus aureus; assay: Antibacterial activity against Staphylococcus aureus ATCC 25923 after 24 hrs by broth microdilution method; format: functional; outline: as §2
[9] = test system: Klebsiella pneumoniae; assay: Antibacterial activity against Klebsiella pneumoniae ATCC 27736 after 24 hrs by broth microdilution method; format: functional; outline: as §2
[10] = test system: Candida albicans; assay: Antifungal activity against Candida albicans after 48 hrs by broth microdilution method; format: functional; outline: as §1
[11] = test system: L929; assay: Cytotoxicity against mouse L929 cells assessed as morphological changes at 0.39 to 1.56 ug/ml using Giemsa staining by phase contrast microscopy analysis; format: cell-based
Outline: (§3)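 L929 fibroblasts in serum-free RPMI exposed to compound for 24 h. Wells fixed, Giemsa-stained 30 min at 37 °C, washed with PBS, air-dried. Morphology inspected by phase contrast microscopy against untreated control wells.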

[12] = test system: L929; assay: Cytotoxicity against mouse L929 cells assessed as morphological changes at 6.25 to 50 ug/ml using Giemsa staining by phase contrast microscopy analysis; format: cell-based; outline: as §3
[13] = Cytotoxicity against mouse L929 cells assessed as cell viability at 6.25 to 50 ug/ml after 24 hrs by MTT assay; format: cell-based; settings: read-out: Activity

| Compound | MIC [1] [µg/mL] | MIC [2] [µg/mL] | MIC [3] [µg/mL] | MIC [4] [µg/mL] | MIC [5] [µg/mL] | MIC ([6]; ATCC 9637, 24 h) [µg/mL] | MIC ([7]; ATCC BAA-427, 24 h) [µg/mL] | MIC ([8]; ATCC 25923, 24 h) [µg/mL] | MIC ([9]; ATCC 27736, 24 h) [µg/mL] | MIC [10] [µg/mL] | Activity [11] | Activity [12] | viability at 24 h [13] [%] | MIC [6] [µg/mL] | MIC [7] [µg/mL] | MIC [8] [µg/mL] | MIC [9] [µg/mL] |
| --- | --- | --- | --- | --- | --- | --- | --- | --- | --- | --- | --- | --- | --- | --- | --- | --- | --- |
| Cc1ccc(SC2=C(Sc3ccc(C)cc3)C(=O)C(Sc3ccc(C)cc3)=C(Sc3ccc(C)cc3)C2=O)cc1 | > 50 | 50 (≈ 83.8 µM) | > 50 | > 50 | 25 (≈ 41.9 µM) | > 50 | > 50 | > 50 | > 50 | 25 (≈ 41.9 µM) |  |  |  |  |  |  |  |
| OC(Cn1cncn1)(Cn1cncn1)c1ccc(F)cc1F [FLUCONAZOLE] | 2 (≈ 6.53 µM) | 4 (≈ 13.1 µM) | 16 (≈ 52.2 µM) | > 32 | 0.5 (≈ 1.63 µM) |  |  |  |  | 1 (≈ 3.27 µM) |  |  |  |  |  |  |  |
| O=C1C(Cl)=C(N2CCCCC2)C(=O)C(Cl)=C1N1CCCCC1 | 25 (≈ 72.8 µM) | 25 (≈ 72.8 µM) | 12.5 (≈ 36.4 µM) | > 50 | 25 (≈ 72.8 µM) | > 50 | > 50 | > 50 | > 50 | 25 (≈ 72.8 µM) |  |  |  |  |  |  |  |
| O=C1C(Sc2ccccc2)=C(Sc2ccccc2)C(=O)C(Sc2ccccc2)=C1Sc1ccccc1 | 12.5 (≈ 23.1 µM) | 1.56 (≈ 2.88 µM) | 0.78 (≈ 1.44 µM) | 50 (≈ 92.5 µM) | 6.25 (≈ 11.6 µM) | > 50 | > 50 | > 50 | > 50 | 12.5 (≈ 23.1 µM) |  |  |  |  |  |  |  |
| Clc1ccccc1C(c1ccccc1)(c1ccccc1)n1ccnc1 [CLOTRIMAZOLE] | 0.25 (≈ 0.725 µM) | 4 (≈ 11.6 µM) | 2 (≈ 5.8 µM) | 8 (≈ 23.2 µM) | 1 (≈ 2.9 µM) |  |  |  |  | 0.25 (≈ 0.725 µM) |  |  |  |  |  |  |  |
| O=C1C(Cl)=C(N2CCCC2)C(=O)C(Cl)=C1N1CCCC1 | 25 (≈ 79.3 µM) | > 50 | 50 (≈ 159 µM) | > 50 | 50 (≈ 159 µM) | > 50 | > 50 | > 50 | > 50 | 25 (≈ 79.3 µM) |  |  |  |  |  |  |  |
| O=C1C=C(Sc2ccccc2)C(=O)C=C1Sc1ccccc1 | 25 (≈ 77.1 µM) | 50 (≈ 154 µM) | 50 (≈ 154 µM) | > 50 | 50 (≈ 154 µM) | > 50 | > 50 | > 50 | > 50 | 25 (≈ 77.1 µM) |  |  |  |  |  |  |  |
| CN1CCN(C2=C(Cl)C(=O)C(N3CCN(C)CC3)=C(Cl)C2=O)CC1 | 1.56 (≈ 4.18 µM) | 1.56 (≈ 4.18 µM) | 0.78 (≈ 2.09 µM) | 12.5 (≈ 33.5 µM) | 6.25 (≈ 16.7 µM) | 6.25 (≈ 16.7 µM) | > 50 | 6.25 (≈ 16.7 µM) | 6.25 (≈ 16.7 µM) | 6.25 (≈ 16.7 µM) | Non-toxic | Toxic | > 90 |  |  |  |  |
| O=C1C(O)=C(Sc2cccc3ccccc23)C(=O)C(Sc2cccc3ccccc23)=C1Sc1cccc2ccccc12 | 25 (≈ 41.8 µM) | > 50 | 50 (≈ 83.5 µM) | > 50 | 25 (≈ 41.8 µM) | > 50 | > 50 | > 50 | > 50 | 25 (≈ 41.8 µM) |  |  |  |  |  |  |  |
| O=C1C(Cl)=C(Sc2ccccc2)C(=O)C(Sc2ccccc2)=C1Sc1ccccc1 | 25 (≈ 53.5 µM) | 50 (≈ 107 µM) | 50 (≈ 107 µM) | > 50 | 25 (≈ 53.5 µM) | > 50 | > 50 | 50 (≈ 107 µM) | > 50 | 25 (≈ 53.5 µM) |  |  |  |  |  |  |  |
| Nc1nc(=O)[nH]cc1F [FLUCYTOSINE] | 0.13 (≈ 1.01 µM) | > 32 | > 32 | > 32 | 0.13 (≈ 1.01 µM) |  |  |  |  | 0.25 (≈ 1.94 µM) |  |  |  |  |  |  |  |
| CC1(C)S[C@@H]2[C@H](NC(=O)[C@H](N)c3ccccc3)C(=O)N2[C@H]1C(=O)O [AMPICILLIN] |  |  |  |  |  | 12.5 (≈ 35.8 µM) | > 50 | 12.5 (≈ 35.8 µM) | > 50 |  |  |  |  |  |  |  |  |
| O=C1C(Cl)=C(N2CCOCC2)C(=O)C(Cl)=C1N1CCOCC1 | 12.5 (≈ 36 µM) | 12.5 (≈ 36 µM) | 6.25 (≈ 18 µM) | > 50 | 12.5 (≈ 36 µM) | > 50 | > 50 | 25 (≈ 72 µM) | > 50 | 12.5 (≈ 36 µM) |  |  |  |  |  |  |  |
| O=C1C(Cl)=C(Sc2cccc3ccccc23)C(=O)C(Sc2cccc3ccccc23)=C1Sc1cccc2ccccc12 | 25 (≈ 40.5 µM) | 50 (≈ 81 µM) | 50 (≈ 81 µM) | > 50 | 12.5 (≈ 20.3 µM) | > 50 | > 50 | 12.5 (≈ 20.3 µM) | > 50 | 25 (≈ 40.5 µM) |  |  |  |  |  |  |  |
| Cc1ccc(SC2=C(O)C(=O)C(Sc3ccc(C)cc3)=C(Sc3ccc(C)cc3)C2=O)cc1 | 25 (≈ 51 µM) | > 50 | 50 (≈ 102 µM) | > 50 | 25 (≈ 51 µM) | > 50 | > 50 | > 50 | > 50 | 12.5 (≈ 25.5 µM) |  |  |  |  |  |  |  |
| O=C1C(O)=C(Sc2ccccc2)C(=O)C(Sc2ccccc2)=C1Sc1ccccc1 | 12.5 (≈ 27.9 µM) | 50 (≈ 111 µM) | 50 (≈ 111 µM) | > 50 | 12.5 (≈ 27.9 µM) | > 50 | > 50 | > 50 | > 50 | 12.5 (≈ 27.9 µM) |  |  |  |  |  |  |  |
| O=C1C(Cl)=C(Sc2cccc3ccccc23)C(=O)C(Cl)=C1Sc1cccc2ccccc12 | 25 (≈ 50.7 µM) | 50 (≈ 101 µM) | 50 (≈ 101 µM) | > 50 | 12.5 (≈ 25.3 µM) | > 50 | > 50 | 25 (≈ 50.7 µM) | > 50 | 25 (≈ 50.7 µM) |  |  |  |  |  |  |  |
| Cc1ccc(SC2=C(Cl)C(=O)C(Sc3ccc(C)cc3)=C(Cl)C2=O)cc1 | 25 (≈ 59.3 µM) | 50 (≈ 119 µM) | 50 (≈ 119 µM) | > 50 | 25 (≈ 59.3 µM) | > 50 | > 50 | 50 (≈ 119 µM) | > 50 | 25 (≈ 59.3 µM) |  |  |  |  |  |  |  |
| CCOC(=O)CSC1=C(SCC(=O)OCC)C(=O)C(SCC(=O)OCC)=C(SCC(=O)OCC)C1=O | 50 (≈ 86.1 µM) | > 50 | 50 (≈ 86.1 µM) | > 50 | 25 (≈ 43 µM) | > 50 | > 50 | 50 (≈ 86.1 µM) | > 50 | 25 (≈ 43 µM) |  |  |  |  |  |  |  |
| CCOC(=O)CC(SC1=C(SC(CC(=O)OCC)C(=O)OCC)C(=O)C(SC(CC(=O)OCC)C(=O)OCC)=C(SC(CC(=O)OCC)C(=O)OCC)C1=O)C(=O)OCC (centres undefined) | 50 (≈ 54 µM) | > 50 | 50 (≈ 54 µM) | > 50 | 25 (≈ 27 µM) | > 50 | > 50 | > 50 | > 50 | 25 (≈ 27 µM) |  |  |  |  |  |  |  |
| O=C1C(Cl)=C(Sc2ccccc2)C(=O)C(Cl)=C1Sc1ccccc1 | 25 (≈ 63.6 µM) | 50 (≈ 127 µM) | 50 (≈ 127 µM) | > 50 | 25 (≈ 63.6 µM) | > 50 | > 50 | 50 (≈ 127 µM) | > 50 | 25 (≈ 63.6 µM) |  |  |  |  |  |  |  |
| GENTAMICIN |  |  |  |  |  |  |  |  |  |  |  |  |  | 1.56 | 0.39 | 1.56 | 1.56 |
